Activity calls are given as the source filed them. The rule behind the calls is not given here.
How the values were obtained:
[1] = test system: HepG2; assay: Induction of cell cycle arrest on human HepG2 cells assessed as accumulation at S phase at 20 uM after 48 hrs by propidium iodide staining based flow cytometry (reference value: 9.3 +/- 13.2%); type: functional
Summary of the method: (§1)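 HepG2 or SW620 cells were seeded at 25000 per well. After 24 h they were treated, then harvested 24 or 48 h later. Attached cells were trypsinized, pooled with floating cells, PBS-washed and fixed in 70% ethanol. Cells were stained with PI 1 µg/mL plus RNase A 0.2 µg/mL, and 10 000 events were acquired by flow cytometry. Phase percentages come from DNA histograms, in duplicate, with ANOVA at p < 0.05.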

[2] = test system: HepG2; assay: Induction of cell cycle arrest on human HepG2 cells assessed as accumulation at subG1 phase at 50 uM after 24 hrs by propidium iodide staining based flow cytometry (reference value: 2.9 +/- 1.1%); type: functional; summary of the method: as §1
[3] = test system: Hep G2 (human); assay: Induction of apoptosis in human HepG2 cells assessed as induction of apoptotic bodies at 50 uM after 24 hrs by Annexin V-Fluos staining based fluorescent microscopy
[4] = test system: HepG2; assay: Induction of cell cycle arrest on human HepG2 cells assessed as accumulation at G2/M phase at 50 uM after 48 hrs by propidium iodide staining based flow cytometry (reference value: 28.0 +/- 13.8%); type: functional
[5] = test system: HepG2; assay: Induction of cell cycle arrest on human HepG2 cells assessed as accumulation at subG1 phase at 20 uM after 48 hrs by propidium iodide staining based flow cytometry (reference value: 1.7 +/- 0.5%); type: functional; summary of the method: as §1
[6] = test system: Hep G2 (human); assay: Induction of apoptosis in human HepG2 cells assessed as induction of cytoplasmic shrinkage at 50 uM after 24 hrs by Annexin V-Fluos staining based fluorescent microscopy
[7] = test system: HepG2; assay: Induction of cell cycle arrest on human HepG2 cells assessed as accumulation at S phase at 50 uM after 24 hrs by propidium iodide staining based flow cytometry (reference value: 17.0 +/- 2.9%); type: functional; summary of the method: as §1
[8] = test system: HepG2; assay: Induction of cell cycle arrest on human HepG2 cells assessed as accumulation at G1 phase at 20 uM after 48 hrs by propidium iodide staining based flow cytometry (reference value: 62.7 +/- 0.5%); type: functional
[9] = test system: MCF7; assay: Antiproliferative activity against human MCF7 cells assessed as inhibition of cell proliferation after 72 hrs by MTT assay; type: functional, cell-based
Summary of the method: (§2)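 Cells grown as monolayers in DMEM with 10% FBS, 2 mM L-glutamine, penicillin/streptomycin, 37 °C, 5% CO2. Seeded at 5000/well on day 0. Compounds added after 24 h as five serial dilutions (0,01 to 100 µM), DMSO ≤0.1%, then 72 h. MTT read-out converted to percentage growth. IC50 by linear regression; quadruplicates in three experiments.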

[10] = (§3) Antiproliferative activity against human SW620 cells assessed as inhibition of cell proliferation after 72 hrs by MTT assay; type: functional, cell-based, SW-620; conditions: Homo sapiens, SW-620, 72 h; summary of the method: as §2
[11] = test system: SW-620; assay: as §3; type: functional, cell-based; summary of the method: as §2
[12] = test system: HepG2; assay: Induction of cell cycle arrest on human HepG2 cells assessed as accumulation at G2/M phase at 50 uM after 24 hrs by propidium iodide staining based flow cytometry (reference value: 16.5 +/- 1.6%); type: functional
[13] = test system: HepG2; assay: Induction of cell cycle arrest on human HepG2 cells assessed as accumulation at G1 phase at 50 uM after 24 hrs by propidium iodide staining based flow cytometry (reference value: 66.5 +/- 1.4%); type: functional
[14] = test system: HepG2; assay: Antiproliferative activity against human HepG2 cells assessed as inhibition of cell proliferation after 72 hrs by MTT assay; type: functional, cell-based; summary of the method: as §2
[15] = test system: HepG2; assay: Induction of cell cycle arrest on human HepG2 cells assessed as accumulation at S phase at 20 uM after 24 hrs by propidium iodide staining based flow cytometry (reference value: 17.0 +/- 2.9%); type: functional
[16] = test system: BJ; assay: Antiproliferative activity against human BJ cells assessed as inhibition of cell proliferation after 72 hrs by MTT assay; type: cell-based; conditions: 72 h; summary of the method: as §2
[17] = test system: HepG2; assay: Induction of cell cycle arrest on human HepG2 cells assessed as accumulation at subG1 phase at 20 uM after 24 hrs by propidium iodide staining based flow cytometry (reference value: 2.9 +/- 1.1%); type: functional; summary of the method: as §1
[18] = test system: HepG2; assay: Induction of cell cycle arrest on human HepG2 cells assessed as accumulation at S phase at 50 uM after 48 hrs by propidium iodide staining based flow cytometry (reference value: 9.3 +/- 13.2%); type: functional; summary of the method: as §1
[19] = test system: HeLa; assay: Antiproliferative activity against human HeLa cells assessed as inhibition of cell proliferation after 72 hrs by MTT assay; type: functional, cell-based; summary of the method: as §2
[20] = test system: HepG2; assay: Induction of cell cycle arrest on human HepG2 cells assessed as accumulation at G1 phase at 20 uM after 24 hrs by propidium iodide staining based flow cytometry (reference value: 66.5 +/- 1.4%); type: functional
[21] = test system: HepG2; assay: Induction of cell cycle arrest on human HepG2 cells assessed as accumulation at subG1 phase at 50 uM after 48 hrs by propidium iodide staining based flow cytometry (reference value: 1.7 +/- 0.5%); type: functional; summary of the method: as §1
[22] = test system: HepG2; assay: Induction of cell cycle arrest on human HepG2 cells assessed as accumulation at G1 phase at 50 uM after 48 hrs by propidium iodide staining based flow cytometry (reference value: 62.7 +/- 0.5%); type: functional
[23] = test system: HepG2; assay: Induction of cell cycle arrest on human HepG2 cells assessed as accumulation at G2/M phase at 20 uM after 48 hrs by propidium iodide staining based flow cytometry (reference value: 28.0 +/- 13.8%); type: functional
[24] = test system: HepG2; assay: Induction of cell cycle arrest on human HepG2 cells assessed as accumulation at G2/M phase at 20 uM after 24 hrs by propidium iodide staining based flow cytometry (reference value: 16.5 +/- 1.6%); type: functional

## N#Cc1ccc(/N=C2\c3ccccc3CN2c2ccc(C#N)cn2)nc1
[1]
  Activity: 19.5%
[2]
  Activity: 6.7%
[3]
  Activity: inactive
[4]
  Activity: 20.3%
[5]
  Activity: 5.7%
[6]
  Activity: inactive
[7]
  Activity: 26.4%
[8]
  Activity: 61%
[9]
  inhibition: Dose-dependent effect
[9]; Homo sapiens, MCF7, 72 h
  IC50: 71.2 µM
[10]
  IC50: > 100 µM
[11]
  inhibition: Dose-dependent effect
[12]
  Activity: 16.2%
[13]
  Activity: 57.4%
[14]
  inhibition: Dose-dependent effect
[14]; HepG2, 72 h
  IC50: 9.41 µM
[15]
  Activity: 21.5%
[16]; Homo sapiens, BJ
  IC50: 63.8 µM
[16]; human, bj
  inhibition (INH): Dose-dependent effect
[17]
  Activity: 6.6%
[18]
  Activity: 18.5%
[19]
  inhibition: Dose-dependent effect
[19]; Homo sapiens, HeLa, 72 h
  IC50: 8.81 µM
[20]
  Activity: 58.1%
[21]
  Activity: 8.4%
[22]
  Activity: 61.2%
[23]
  Activity: 19.5%
[24]
  Activity: 20.4%

— ChEMBL document CHEMBL3352181, “Novel phenyl and pyridyl substituted derivatives of isoindolines: Synthesis, antitumor activity and DNA binding features” (Eur J Med Chem, 2014)
